An excerpt weighted towards active compounds, which were near 2.2% of everything screened.
DYRK1A inh = Dyrk1A (rat) kinase inhibition. inhibition, % at 12.5 µM. ADP-Glo luminescence, NFATc1 peptide. Q63470. 310,000 compounds, 0.43% hits. AID 504441; in the data active means inhibition above about 50%;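 further: plate controls were vehicle with enzyme for no effect and no enzyme for full effect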
CAL PDZ FP-1 = human CAL PDZ-peptide interaction inhibition. 330,000 compounds, 0.02% hits. Q9HD26. inhibition, % at 20 µM. purified CAL PDZ, TMR-peptide fluorescence polarization, 1 h;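 active means highest replicate inhibition of at least 40%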;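 further: plate controls were DMSO neutral control wells for no effect and unlabeled competitor peptide control wells for full effect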
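Control set: unlabelled peptide and DMSO controls / Material: purified CerCALP PDZ construct / Timing: 1 h incubation at room temperature before polarization reading / Doses: 20 µM, one dose / Detection: fluorescence polarization (mP)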
dFosB act-1 = enhances mouse delta FosB homodimer DNA binding. activation, % at 25 µM. purified delta FosB, TAMRA-CDK5 oligo fluorescence polarization; percent of positive-control signal above neutral wells. 340,000 compounds, 0.99% hits. AID 493131. P13346;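 active means mean activation above about 17%, with every replicate also reaching it, limit read from the data, passing the limit was not always enough; inconclusive means only one of the two conditions met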
Target sequence (P13346 whole entry, looked up): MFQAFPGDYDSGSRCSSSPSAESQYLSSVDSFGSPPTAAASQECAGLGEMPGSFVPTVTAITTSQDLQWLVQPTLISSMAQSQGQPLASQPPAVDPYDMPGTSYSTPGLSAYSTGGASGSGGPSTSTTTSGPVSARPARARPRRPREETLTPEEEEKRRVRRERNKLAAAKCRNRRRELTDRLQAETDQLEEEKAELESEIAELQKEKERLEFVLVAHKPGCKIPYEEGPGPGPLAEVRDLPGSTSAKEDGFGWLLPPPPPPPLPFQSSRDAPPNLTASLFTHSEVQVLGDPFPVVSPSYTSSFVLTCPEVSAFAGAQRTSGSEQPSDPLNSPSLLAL
Rtt109 Vps75 = blocks Candida albicans Rtt109/Vps75 acetyltransferase activity. 330,000 compounds, 0.16% hits. inhibition, % at 34.9 µM. Q5AAJ8. purified Rtt109/Vps75, ThioGlo CoA-SH fluorescence, 4 h. AID 540336;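 active means inhibition of at least 50% in every replicate; inconclusive means best replicate reaches 50% inhibition but some replicates fall short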
Target sequence (Q5AAJ8 whole entry, looked up): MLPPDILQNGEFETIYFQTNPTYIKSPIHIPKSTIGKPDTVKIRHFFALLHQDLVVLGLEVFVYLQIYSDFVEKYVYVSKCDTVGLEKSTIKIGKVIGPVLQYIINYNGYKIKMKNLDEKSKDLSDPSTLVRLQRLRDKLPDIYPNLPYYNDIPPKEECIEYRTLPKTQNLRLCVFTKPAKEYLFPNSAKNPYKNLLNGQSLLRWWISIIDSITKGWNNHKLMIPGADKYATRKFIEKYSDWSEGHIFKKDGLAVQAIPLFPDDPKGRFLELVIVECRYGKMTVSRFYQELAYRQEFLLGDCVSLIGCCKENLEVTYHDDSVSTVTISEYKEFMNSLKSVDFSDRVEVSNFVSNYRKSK
CAL PDZ FP-2 = CAL PDZ (human) peptide binding inhibition; inhibition, % at 24.9 µM; purified CAL PDZ, TMR-peptide fluorescence polarization, 1 h; 300,000 compounds, 0.92% hits; AID 602252;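 active means mean inhibition of at least 30% with at least half of replicates also reaching 30%; inconclusive means no clear call, values can overlap the other calls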;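 further: 0% = DMSO neutral control and 100% = excess unlabeled competitor peptide PRC23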
CDK5 p35 inh = inhibitors of human CDK5/p35 kinase; Q00535+Q15078; 330,000 compounds, 0.01% hits; inhibition, % at 10 µM; Recombinant CDK5/p35, ADP-Glo luminescence, 60 min;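 active means highest replicate inhibition of at least 50% and at least 75% of replicates reaching 50%; inconclusive means only one of the two criteria met; inactive means both criteria failed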;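 further: plate controls were DMSO neutral control for no effect and GW8510 at 10 µM for full effect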
dFosB act-2 = enhances mouse delta FosB homodimer binding to DNA | shares compounds with dFosB act-1 | purified delta FosB, TAMRA-CDK5 oligo fluorescence polarization; normalised: neutral wells 0, positive control 100 | activation, % at 24.9 µM | 2,400 tested, under 10 active;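 active means highest replicate activation at or above 34% and every replicate reaching that threshold; inconclusive means meets only one of the two criteria; inactive means meets neither criterion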;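 further: higher polarization means more probe DNA bound by delta FosB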
An asterisk follows results filed as active; ? = inconclusive; nt = no result shown.

SMILES | DYRK1A inh | CAL PDZ FP-1 | dFosB act-1 | Rtt109 Vps75 | CAL PDZ FP-2 | CDK5 p35 inh | dFosB act-2
Cc1cc(NC(=O)CSc2nc(N)c(NC(=O)c3ccc(F)c(F)c3)c(=O)[nH]2)no1 | 3.4 | -2.2 | 56.7* | 0.7 | -1.6 | 1.1 | 5.1
O=C(Nc1cccnc1Cl)c1cc(-c2ccc(O)cc2)on1 | 0.8 | -0.1 | 29.4* | -4.3 | -3.4 | -3.6 | -25.3
CC(=O)c1cccc(CN2CCCC(C(=O)Nc3ccc(-c4ccco4)cc3)C2)c1 (stereo not given) | 4.1 | -0.9 | 5.2 | -5.1 | -1.4 | -3.0 | nt
COc1ccc(/C=N/NC(=O)c2ccco2)cc1COc1ccc(F)cc1 | -3.1 | -0.1 | 74.5* | 1.9 | 6.5 | 0.5 | 3.4
O=C(c1ccc2c(c1)OCO2)N(c1ccc(Br)cc1)C1C=CS(=O)(=O)C1 (stereo not given) | -8.4 | -2.4 | -1.7 | 6.2 | -2.2 | 0.2 | nt
Cc1cc(=O)[nH]c(N/N=C/c2c(C)nn(-c3ccc(F)cc3)c2Cl)n1 | nt | 0.9 | 45.8* | -2.1 | -3.3 | 1.6 | 0.4
O=[N+]([O-])c1ccc2[nH]c3nc4ccccc4nc3c2c1 | -1.1 | -0.7 | 37.7* | -6.4 | 0.0 | 1.3 | 7.5
CCOc1ccc(-c2c(C(=O)N/N=C/c3ccc(OC(C)C)cc3)nnn2-c2nonc2N)cc1 | 1.2 | -0.4 | -0.6 | 4.1 | -2.7 | -1.9 | nt
COc1ccc(-c2cc(C(=O)Nc3ccccc3N3CCOCC3)c3ccccc3n2)cc1OC | -4.6 | -0.1 | 26.8* | -3.8 | -5.4 | 2.1 | -1.0
Cc1cc(C)cc(NC(=O)CSc2nc(N)c(NC(=O)c3ccc(Br)o3)c(=O)[nH]2)c1 | -4.9 | -2.0 | 77.2* | -6.3 | -2.1 | -0.9 | ?
COc1ccc(-c2nnc(SCC(=O)Nc3cccc(Cl)c3)o2)cc1 | -4.8 | -2.0 | 37.8* | nt | 2.3 | -0.1 | 2.8
Cc1cccc2c3c([nH]c12)CCN(C)C3 | -0.2 | -1.2 | -5.3 | 1.4 | -8.8 | 1.9 | nt
COc1cc(OC)cc(C(=O)Nc2ccccc2-c2nnn(CC(=O)Nc3cc(C)on3)n2)c1 | -2.7 | -1.0 | 95.0* | 2.2 | -2.1 | -2.8 | 5.0
Cc1ccc(CN(c2ccc(C(=O)NCC3CCCO3)cc2)S(C)(=O)=O)cc1 (stereo not given) | 2.5 | -3.7 | -10.7 | 0.0 | -1.7 | -1.9 | nt
CCOc1cccc(-c2c(C(=O)N/N=C/c3sccc3C)nnn2-c2nonc2N)c1 | 26.9 | -3.2 | 5.2 | 4.5 | -5.9 | -1.4 | nt
COc1ccccc1NC(=O)c1nnn(CC(=O)Nc2cc(C)cc(C)c2)c1N | -0.9 | -1.9 | 33.1* | -4.5 | -2.3 | 1.6 | 3.0
CCOc1ccc(CCNC(=O)COC(=O)/C=C/c2ccccc2OC)cc1OCC | 1.3 | 1.1 | -8.4 | -4.7 | -0.9 | -2.3 | nt
O=C(Cc1ccccc1)Nc1ccc(NC(=O)c2cccc(Cl)c2)cc1 | -0.1 | 0.3 | -0.7 | 6.4 | -0.4 | 1.1 | nt
COc1ccc(/C=C/c2nc3ccccc3n2Cc2ccccc2OC)cc1 | 3.9 | -0.4 | 25.0* | 2.2 | -5.3 | 1.6 | 0.5
COc1ccc(NS(=O)(=O)c2ccc(OC)c(NC(=O)CNC(=O)c3ccc(OC)cc3)c2)cc1 | 0.9 | -0.4 | 38.7* | -2.2 | -1.4 | 0.2 | -3.6
CCC(=O)N1CN(S(=O)(=O)c2ccc(C)cc2)CC1C (stereo not given) | -3.3 | -0.5 | -4.7 | -7.9 | 41.6* | -1.1 | nt
CCCn1cc(S(=O)(=O)c2ccccc2)c(=O)c2cc(CC)ccc21 | -3.1 | -2.9 | -1.6 | -7.6 | -4.9 | -2.0 | nt
Cc1nc2ccc3nc(NC(=O)C4COc5ccccc5O4)sc3c2s1 (stereo not given) | 8.2 | -0.3 | ? | -24.9 | -3.9 | -0.9 | nt
O=C(CNC(=O)c1cc(S(=O)(=O)N2CCCCC2)ccc1N1CCOCC1)Nc1ccc(F)c(F)c1 | 10.8 | -1.8 | 54.1* | 11.5 | -3.5 | -1.8 | 0.5
COc1ccc(CCN(C)C(=O)C2CCN(Cc3ccccc3)CC2)cc1OC | 2.1 | -3.6 | -2.7 | 1.9 | -0.9 | -0.2 | nt
SMILES | DYRK1A inh | CAL PDZ FP-1 | dFosB act-1 | Rtt109 Vps75 | CAL PDZ FP-2 | CDK5 p35 inh | dFosB act-2
CC(C)CNS(=O)(=O)c1cc2c3c(c1)CCC(=O)N3CCC2 | -2.3 | -2.3 | -1.6 | -2.6 | 5.8 | -2.6 | nt
CC(C)CN(C(=O)c1cccc(S(=O)(=O)N2CCN(c3ccc(F)cc3)CC2)c1)C1CCS(=O)(=O)C1 (stereo not given) | 3.9 | -1.5 | -5.5 | 11.1 | -1.7 | -1.2 | nt
COc1cc(OC)cc(C(=O)Oc2c(CN3CCOCC3)cc(Cl)c3cccnc23)c1 | -3.9 | 0.2 | -10.7 | -21.6 | 1.3 | 0.8 | nt
CCN(CC)S(=O)(=O)c1ccc(Cl)c(NC(=O)c2cc(Cl)cc(Cl)c2)c1 | 2.3 | -5.8 | 53.5* | -0.4 | nt | -1.1 | 0.0
CCOC(=O)/C(=C\c1cccc(O)c1)c1nc2sc(C)c(C)c2c(=O)[nH]1 | -3.0 | -2.4 | -5.2 | 17.3 | -1.1 | 2.4 | nt
COc1ccccc1N(C)S(=O)(=O)c1ccc(C(=O)OCC(=O)Nc2ccc(C(N)=O)cc2)cc1 | nt | -0.6 | 65.9* | 2.3 | -0.9 | 0.2 | 2.4
C/C=C1\C(OC2OC(CO)C(O)C(O)C2O)OC=C(C(=O)OC)C1CC(=O)OCC1C(C)C(OC(=O)CC2C(C(=O)OC)=COC(OC3OC(CO)C(O)C(O)C3O)/C2=C\C)CC1C(CO)CO (stereo not given) | 15.4 | 0.5 | -1.8 | 11.2 | -1.4 | -0.4 | nt
NC(=O)c1ccc(NC(=O)CNC(=O)c2sc3ccccc3c2Cl)cc1 | nt | 0.1 | 37.7* | 9.5 | -4.1 | -0.2 | 1.9
CCC[C@@H](CN1CCC[C@H]1CN1C(N)=NC[C@H]1CC(C)C)N1C[C@@H](Cc2ccccc2)N(CCc2ccc(Cl)c(Cl)c2)C1=N | -1.1 | -5.2 | 3.1 | -6.5 | -2.4 | 7.3 | nt
CC(=O)NC1C(=O)N(CCN2CCOCC2)c2ccc(Cl)cc21 (stereo not given) | -8.5 | 25.2 | -4.7 | -10.7 | 10.7 | 1.0 | nt
O=C1c2cccc3cccc(c23)C(=O)N1c1ccc(O)cc1 | -0.1 | -0.3 | -2.9 | 9.3 | -7.3 | -1.0 | nt
CCOc1ccc(-n2c(SCC(N)=O)nc3c([nH]c4ccccc43)c2=O)cc1 | 2.1 | -0.2 | -10.5 | 3.2 | nt | 1.4 | nt
COc1ccc(C(=O)Nc2nnc(S(=O)(=O)Cc3ccccc3)s2)cc1 | -1.5 | -0.9 | 23.1* | -3.7 | 0.0 | 0.4 | 7.2
Cc1c(NC(=O)C(C)Sc2ccccc2)c(=O)n(-c2ccccc2)n1C (stereo not given) | -3.6 | 0.0 | -2.0 | -2.7 | -1.9 | 0.1 | nt
CN1C[C@@H]2[C@@H]3C(=O)N(Cc4ccccc4)C(=O)[C@@H]3[C@](C)(C1=O)N2C(=O)c1ccc(Br)cc1 | -5.3 | -1.4 | -4.5 | 6.3 | -2.1 | -3.3 | nt
O=C(NNC(=O)c1sc2ccccc2c1Cl)Nc1ccc(Cl)cc1 | 6.7 | -0.1 | 18.9* | -12.6 | -4.0 | -0.6 | 1.1
COc1ccc2nc(C)cc(SCC(=O)Nc3c(C)cc(C)cc3C)c2c1 | -3.3 | -2.4 | 7.9 | 1.9 | nt | 8.5 | nt
Cc1cccc(NC(=O)CCNC(=O)c2ccccc2)c1 | -3.6 | 0.5 | -3.1 | -6.9 | -0.8 | -1.2 | nt
N#CC1C(=O)NC(=O)CC12CCCCC2 (stereo not given) | -7.3 | -3.1 | -8.3 | -2.8 | 80.1* | -1.0 | nt
O=C(COc1ccc(Cl)cc1)Nc1ccc(NC(=O)c2ccco2)cc1 | -6.7 | 0.2 | 25.2* | 3.1 | nt | -0.5 | 8.5
